Reference: ChEMBL document CHEMBL1132157 (J Med Chem, 1999)

What was measured:
[1] = Ratio of IC50 for human 5-HT1B to human 5-HT1D receptors
[2] = target: T1, 5-hydroxytryptamine receptor 1D (Homo sapiens, UniProt P28221); experiment: Displacement of [3H]5-HT binding to cloned human 5-hydroxytryptamine 1D receptor stably expressed in CHO cells; format: cell-based
Method in brief: (§1)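 Membranes from thawed CHO cells with human 5-HT1B or 5-HT1D, washed in 50 mM Tris-HCl pH 7.7, preincubated 10 min at 37 °C to remove endogenous 5-HT. Buffer holds 0.1% ascorbate, 10 μM pargyline and 4 mM CaCl2. Uses 2.0 nM [3H]5-HT, 30 min at 37 °C; 10 μM 5-HT defines nonspecific binding. Filtration; IC50 by nonlinear regression; duplicates, 2–5 occasions.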

[3] = target: 5-hydroxytryptamine receptor 1B (Homo sapiens, UniProt P28222); experiment: Displacement of [3H]5-HT binding to cloned 5-hydroxytryptamine 1B receptor stably expressed in CHO cells; format: cell-based; method in brief: as §1
[4] = target: T1, 5-hydroxytryptamine receptor 1D; experiment: Maximum stimulation of [35S]GTP-gamma-S, binding in CHO cells expressing human 5-HT-1d relative to 5-HT; format: functional, cell-based
Method in brief: (§2)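 Membranes from thawed CHO cells with human 5-HT1D, prepared in ice-cold 20 mM Hepes/EDTA at pH 7.4, spun at 40000g. Assay buffer: 100 mM NaCl, 10 mM MgCl2, 0.1% ascorbate, 10 μM pargyline. GDP 100 μM plus drug, 20 min at 30 °C, then ice 15 min. Then 100 pM [35S]GTPγS, 30 min at 30 °C, filtration. Emax is taken as % of maximal 5-HT response; duplicates, 2–5 occasions.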

[5] = target: T1, 5-hydroxytryptamine receptor 1D; experiment: Agonist-induced [35S]- GTPgammaS binding in CHO cells stably transfected with 5-hydroxytryptamine 1D receptor; format: cell-based; method in brief: as §2

T1 sequence (P28221 whole entry): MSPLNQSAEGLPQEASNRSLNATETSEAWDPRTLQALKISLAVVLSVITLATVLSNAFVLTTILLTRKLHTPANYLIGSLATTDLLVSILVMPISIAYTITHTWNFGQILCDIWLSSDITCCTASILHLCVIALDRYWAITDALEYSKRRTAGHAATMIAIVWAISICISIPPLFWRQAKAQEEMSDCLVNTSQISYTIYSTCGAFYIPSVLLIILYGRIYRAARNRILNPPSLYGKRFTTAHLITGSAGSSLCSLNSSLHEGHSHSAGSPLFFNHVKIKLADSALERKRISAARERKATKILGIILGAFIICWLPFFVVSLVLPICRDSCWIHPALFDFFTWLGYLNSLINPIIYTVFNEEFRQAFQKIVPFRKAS
5-hydroxytryptamine receptor 1B, sequence (P28222 whole entry): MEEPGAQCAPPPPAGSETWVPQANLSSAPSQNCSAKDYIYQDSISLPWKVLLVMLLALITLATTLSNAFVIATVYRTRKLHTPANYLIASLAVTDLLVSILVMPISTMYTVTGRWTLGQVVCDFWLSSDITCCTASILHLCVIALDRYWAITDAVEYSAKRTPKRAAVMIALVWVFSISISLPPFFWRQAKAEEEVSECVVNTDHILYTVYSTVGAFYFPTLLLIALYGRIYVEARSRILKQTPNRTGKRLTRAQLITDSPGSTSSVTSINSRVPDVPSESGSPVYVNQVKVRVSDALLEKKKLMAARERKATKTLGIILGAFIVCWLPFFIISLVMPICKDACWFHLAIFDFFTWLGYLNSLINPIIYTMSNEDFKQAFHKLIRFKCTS

Compound	Selectivity [1]	IC50 [2] [nM]	IC50 [3] [nM]	Efficacy [4] [%]	EC50 [5] [nM]
CN(Cc1ccoc1)C1CCN(CCCc2c[nH]c3ccc(-n4cnnc4)cc23)CC1	25	8.1	200	87	8.9
c1ccc2c(c1)CCC2NC1CCN(CCCc2c[nH]c3ccc(-n4cnnc4)cc23)CC1 (stereo not drawn)	31	8.9	280	68	25
c1ccc(NCC2CCN(CCCc3c[nH]c4ccc(-n5cnnc5)cc34)CC2)nc1	1.9	1.7	3.3		
O=C1N[C@@H](Cc2ccc3[nH]cc(CCCN4CCC(N[C@@H](CO)c5ccccc5)CC4)c3c2)CO1	73	6.3	460	83	6
CN(CC1CCN(CCCc2c[nH]c3ccc(-n4cnnc4)cc23)CC1)S(=O)(=O)c1ccccc1	11	1.6	18		
OC[C@@H](NCC1CCN(CCCc2c[nH]c3ccc(-n4cnnc4)cc23)CC1)c1ccccc1	10	3.4	34		
CN(CC1CCN(CCCc2c[nH]c3ccc(-n4cnnc4)cc23)CC1)[C@@H](CO)c1ccccc1	14	6	85		
CN(Cc1ccco1)C1CCN(CCCc2c[nH]c3ccc(-n4cnnc4)cc23)CC1	9.6	9.3	89		
CN(CC1CC1)C1CCN(CCCc2c[nH]c3ccc(-n4cnnc4)cc23)CC1	12	22	260		
CN(C1CCN(CCCc2c[nH]c3ccc(-n4cnnc4)cc23)CC1)S(=O)(=O)c1ccccc1	6.7	1.5	10		
CC(C)=CCCN(C)C1CCN(CCCc2c[nH]c3ccc(-n4cnnc4)cc23)CC1	9.2	2.6	24		
OC[C@H](NCC1CCN(CCCc2c[nH]c3ccc(-n4cnnc4)cc23)CC1)c1ccccc1	13	5.9	79		
O=C(c1ccc(F)cc1)C1CCN(CCn2c(=O)[nH]c3ccccc3c2=O)CC1 [KETANSERIN]	> 37	270	> 10000		
C[C@@H](NCC1CCN(CCCc2c[nH]c3ccc(-n4cnnc4)cc23)CC1)c1ccccc1	10	1.4	14		
C[C@H](NCC1CCN(CCCc2c[nH]c3ccc(-n4cnnc4)cc23)CC1)c1ccccc1	13	4.4	58		
NC1CCN(CCCc2c[nH]c3ccc(-n4cnnc4)cc23)CC1	5.3	12	63		
c1cc2[nH]cc(CCN3CCCC3)c2cc1-n1cnnc1	9				
CNS(=O)(=O)Cc1ccc2[nH]cc(CCCN3CCC(N[C@H](C)c4ccccc4)CC3)c2c1	6	43	260		
C=CCN(C)C1CCN(CCCc2c[nH]c3ccc(-n4cnnc4)cc23)CC1	16	20	320		

Continued, values first:

Selectivity [1]	IC50 [2] [nM]	IC50 [3] [nM]	Efficacy [4] [%]	EC50 [5] [nM]	Compound
18	1.6	28	101	5.6	c1ccc(CNCC2CCN(CCCc3c[nH]c4ccc(-n5cnnc5)cc34)CC2)cc1
40	0.6	24	94	2.8	CC(=O)Nc1ccc(CN(C)CC2CCN(CCCc3c[nH]c4ccc(-n5cnnc5)cc34)CC2)cc1
20	7.6	150	81	30	C[C@H](O)[C@H](NC1CCN(CCCc2c[nH]c3ccc(-n4cnnc4)cc23)CC1)c1ccccc1
53	0.9	48	85	1	C[C@@H](O)[C@H](NC1CCN(CCCc2c[nH]c3ccc(-n4cnnc4)cc23)CC1)c1ccccc1
15	3	45	75	5	CC(=O)Nc1ccc(CNC2CCN(CCCc3c[nH]c4ccc(-n5cnnc5)cc34)CC2)cc1
1.1	5.9	6.2			CN(CC1CCN(CCCc2c[nH]c3ccc(-n4cnnc4)cc23)CC1)C(=O)Nc1ccccc1
8.7	1.5	13			CN(C)C[C@H](NC1CCN(CCCc2c[nH]c3ccc(-n4cnnc4)cc23)CC1)c1ccccc1
67					CN(Cc1ccccc1)C1CCN(CCCc2c[nH]c3ccc(-n4cnnc4)cc23)CC1
2.4	17	40			CC(=O)Nc1ccc(C(=O)N(C)CC2CCN(CCCc3c[nH]c4ccc(-n5cnnc5)cc34)CC2)cc1
5.3	19	100			CC(=O)Nc1ccc(CN(C)C2CCN(CCCc3c[nH]c4ccc(-n5cnnc5)cc34)CC2)cc1
8.1	8.1	66			CN(Cc1ccc(S(C)(=O)=O)cc1)CC1CCN(CCCc2c[nH]c3ccc(-n4cnnc4)cc23)CC1
14	12	170			CC(=O)Nc1ccc(CCNC2CCN(CCCc3c[nH]c4ccc(-n5cnnc5)cc34)CC2)cc1
7.8	18	140			CN(Cc1ccc(S(C)(=O)=O)cc1)C1CCN(CCCc2c[nH]c3ccc(-n4cnnc4)cc23)CC1
88	0.4		90	13	C[C@@H](NC1CCN(CCCc2c[nH]c3ccc(-n4cnnc4)cc23)CC1)c1ccccc1
8.1	37	300			O[C@H]1Cc2ccccc2C1NC1CCN(CCCc2c[nH]c3ccc(-n4cnnc4)cc23)CC1 (stereo partly drawn)
4	35	140			c1cncc(CNC2CCN(CCCc3c[nH]c4ccc(-n5cnnc5)cc34)CC2)c1
85			95	1.7	OC[C@H](NC1CCN(CCCc2c[nH]c3ccc(-n4cnnc4)cc23)CC1)c1ccccc1
7.8	18	140			CN(C(=O)Nc1ccccc1)C1CCN(CCCc2c[nH]c3ccc(-n4cnnc4)cc23)CC1
5.4	14	76			c1ccc(CNC2CCN(CCCc3c[nH]c4ccc(-n5cnnc5)cc34)CC2)nc1
64	1.4	89			COC[C@H](NC1CCN(CCCc2c[nH]c3ccc(-n4cnnc4)cc23)CC1)c1ccc(F)cc1
30	0.9	27	93		CN(Cc1ccccc1)CC1CCN(CCCc2c[nH]c3ccc(-n4cnnc4)cc23)CC1
2.1	4.2	8.9			CC(=O)Nc1ccc(CNCC2CCN(CCCc3c[nH]c4ccc(-n5cnnc5)cc34)CC2)cc1
5.9	1.5	8.9			CC(=O)Nc1ccc([C@@H](C)NCC2CCN(CCCc3c[nH]c4ccc(-n5cnnc5)cc34)CC2)cc1
12	5.7	66			CC(=O)Nc1ccc(CCN(C)C2CCN(CCCc3c[nH]c4ccc(-n5cnnc5)cc34)CC2)cc1
